Rpn11 block: Rpn11 (PSMD14) deubiquitinase inhibitors, primary screen, biochemical, fluorescence polarization, uHTS | 26S proteasome non-ATPase regulatory subunit 14 (Homo sapiens), O00487 | human 26S proteasome, Ub4-pepOG fluorescence polarization; 20S core pre-blocked with epoxomicin | inhibition, % at 20 µM | actives 0.59% (n = 360,000) | AID 588493, 2011;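 active = inhibition at 20 µM, scaled to each plate's controls, above about 33%, limit read from the data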
PLCb3 inh: human PLC-beta3 inhibitors, primary screen, biochemical, fluorescence | 1-phosphatidylinositol 4,5-bisphosphate phosphodiesterase beta-3 (Homo sapiens), Q01970 | Purified PLC-beta3, fluorogenic substrate | inhibition, % at 12.2 µM | actives 0.18% (n = 370,000) | AID 720704, 2013; in the data active = inhibition above about 11%;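 note: 0% = median of compound wells on plate and 100% = full blocker control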
UCH37 DUB inh: inhibitors of human UCH37 deubiquitinase, primary screen, biochemical, Ub-AMC cleavage, fluorescence | AID 588478, 2011 | actives 0.33% (n = 330,000) | Ubiquitin carboxyl-terminal hydrolase isozyme L5 (Homo sapiens), Q9Y5K5 | purified proteasome/UCH37 | inhibition, % (test concentration not listed);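 active = mean inhibition over replicate wells above about 20%, limit read from the data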;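 note: 0% = compound-free wells with enzyme and 100% = wells lacking proteasome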
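Material: human UCH37 enzyme supplied as purified proteasome complex / Amount: 0.15 nM proteasome as dispensed / Buffer or medium: pH 7.4 Tris-HCl (50 mM) with ovalbumin, ATP-MgCl2, DTT / Times: preincubation 30 min, reaction 25 min, room temperature / Technique: AMC fluorescence from Ub-AMC cleavage, excitation 355 nm, emission 460 nm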
PLCg1 inh: PLC-gamma1 enzyme inhibitors, primary screen, biochemical, fluorescence, purified enzyme; fluorogenic substrate; AID 720700, 2013; inhibition, % at 12.2 µM; actives 0.84% (n = 370,000); in the data active = inhibition above about 9.5%
Rpn11 confirm: Rpn11 (PSMD14) deubiquitinase inhibitors, confirmation, biochemical, fluorescence polarization, single concentration; shares compounds with Rpn11 block; purified human 26S proteasome, Ub4-pepOG fluorescence polarization; proteasome pretreated with epoxomicin; inhibition, % at 20 µM; actives 29% (n = 1,900); AID 602318, 2012
MMP-2 inh: MMP-2 enzyme inhibition, confirmation, counter-screen for RPN11 inhibitor project, biochemical, fluorescence, single concentration | AID 602330, 2012 | inhibition, % at 20 µM | shares compounds with Rpn11 block | actives 4% (n = 1,900) | recombinant MMP-2, FRET peptide cleavage fluorescence;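 note: human MMP-2 activated beforehand with APMA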
Target sequence (P08253 whole entry, looked up): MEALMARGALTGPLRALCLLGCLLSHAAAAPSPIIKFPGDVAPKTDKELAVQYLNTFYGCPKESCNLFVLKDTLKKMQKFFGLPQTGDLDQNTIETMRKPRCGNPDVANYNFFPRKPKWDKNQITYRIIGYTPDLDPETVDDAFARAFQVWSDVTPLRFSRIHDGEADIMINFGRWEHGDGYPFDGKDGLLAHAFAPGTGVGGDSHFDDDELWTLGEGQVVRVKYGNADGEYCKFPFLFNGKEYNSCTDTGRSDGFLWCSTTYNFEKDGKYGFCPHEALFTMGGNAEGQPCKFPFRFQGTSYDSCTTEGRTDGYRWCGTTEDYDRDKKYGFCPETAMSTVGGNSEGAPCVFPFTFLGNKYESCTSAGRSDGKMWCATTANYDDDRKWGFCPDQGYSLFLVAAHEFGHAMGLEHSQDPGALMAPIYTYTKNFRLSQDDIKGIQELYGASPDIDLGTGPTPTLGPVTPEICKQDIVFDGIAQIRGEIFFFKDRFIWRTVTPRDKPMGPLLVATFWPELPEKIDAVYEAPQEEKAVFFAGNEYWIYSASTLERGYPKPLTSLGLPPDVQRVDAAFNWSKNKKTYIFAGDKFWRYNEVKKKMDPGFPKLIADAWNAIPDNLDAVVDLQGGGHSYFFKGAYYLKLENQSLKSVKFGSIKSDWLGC
Thrombin inh: bovine thrombin protease inhibition, confirmation, counter-screen for Rpn11 inhibitor project, biochemical, fluorescence polarization, single concentration | shares compounds with Rpn11 block | bovine thrombin cleavage of Ub4-pepOG | inhibition, % at 20 µM | actives 13% (n = 1,900);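 active = mean inhibition at least 40% at 20 µM, or signal 3 deviations below plate average, so some actives read negative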;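 note: plate controls were thrombin with DMSO for no effect and buffer wells lacking thrombin for full effect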
* hit, by the source's call; i = inactive; . = not tested or not shown. Most compounds without a hit are left out; they make up all but 1.7% or so of the library. Cut-off read from the data, not from the text of the source, unless noted: active = inhibition above about 40%; inactive = the rest.

SMILES	Rpn11 block	PLCb3 inh	UCH37 DUB inh	PLCg1 inh	Rpn11 confirm	MMP-2 inh	Thrombin inh
COc1ccc(-n2c(/C=C/c3ccc(O)cc3)nc3ccccc3c2=O)cc1	48*	-399	-9	-343	15	47*	4
CCCCn1c(O)c(C=NCc2ccc3c(c2)OCO3)c(=O)[nH]c1=O	-2	-3	1	-3	.	.	.
Cc1cccn2c(=O)c3cc(C(=O)N4CCC5(CC4)OCCO5)n(C)c3nc12	69*	-294	-412	-214	-7	-3	-8
CCOC(=O)c1cc(C(O)(C(=O)OC)C(F)(F)F)c(N=CN(C)C)o1 (stereo not given)	.	.	10	.	.	.	.
O=C1NC(=O)N(CCc2ccc(F)cc2)C(=O)/C1=C/c1ccco1	71*	-33	1	-15	29	37	-1
CCOC(=O)c1cc(C)sc1N=CC1C(=O)NC(=S)NC1=O	.	.	3	.	.	.	.
CCOC(=O)c1c(N=CC2C(=O)NC(=S)NC2=O)sc2c1CCC2	.	.	4	.	.	.	.
O=C1NC(=O)N(c2ccc(Cl)cc2)C(=O)/C1=C/c1coc2ccc(O)cc2c1=O	54*	-28	5	-14	-19	6	-11
CC(=NOC(=O)N(C)C)c1ncc(C(F)(F)F)cc1N1CCOCC1	.	.	3	.	.	.	.
C[C@]12CCC(=O)C=C1CC[C@@H]1[C@@H]2CC[C@]2(C)C(=O)CC[C@@H]12	3	1	1	-1	.	.	.
CCOP(=O)(OCC)C(NC(=O)c1ccccc1)C(Cl)(Cl)Cl (stereo not given)	-3	2	.	0	.	.	.
Oc1ccc(C=NNP(=S)(c2ccccc2)c2ccccc2)cc1	.	.	4	.	.	.	.
CCN(CC)c1ccc(/C=C/[N+](=O)[O-])cc1	68*	-11	3	-6	50*	-45	53*
Nc1c(C(=O)NCc2ccco2)c2nc3ccccc3nc2n1Cc1ccccc1	31	i	-234	i	.	.	.
C=Cc1ccc(Cn2c(C(=O)O)c(C=O)c3ccccc32)cc1	38*	-13	0	-4	155*	-2	60*
Cc1cccc(N2C(=O)/C(=C/N3CCN(C(=O)c4ccco4)CC3)C(=O)NC2=S)c1	50*	-7	3	-8	19	10	14
O=c1[nH]c(=O)n(-c2cccc(F)c2)c(O)c1/C=C1\C=Nc2ccccc21	62*	-11	2	-4	9	-22	3
CCOP(=O)(OCC)/C(C#N)=C/c1ccoc1	54*	-58	-4	-32	0	-60	-9
C=CCn1c(=O)c(C=Nc2c(OC)cccc2[N+](=O)[O-])c(O)n(CCCC)c1=O	78*	1	6	-3	53*	6	47*
O=C(NC1CC1)c1cn(Cc2ccccc2)nc1-c1ccccc1	1	-6	4	-1	.	.	.
C=C1[C@@H](O)[C@]23C[C@@H]1[C@@H](O)C[C@H]2[C@@]12C4[C@@H]3C[C@@H]1[C@@](C)(CC[C@@H]2O)CN4CC	.	.	3	.	.	.	.
COc1cc(/C=C/C(=O)c2c(O)n(CCc3ccccc3)c(=O)[nH]c2=O)ccc1O	53*	-11	-5	-6	61*	5	31
COc1cc(C=NNP(=S)(c2ccccc2)c2ccccc2)ccc1O	.	.	2	.	.	.	.
O=C1CC(=O)N(Cc2ccccc2)C(=O)N1Cc1ccccc1	.	-1	.	-3	.	.	.
O=C(NN=CC1C(=O)NC(=S)N(c2ccccc2)C1=O)c1ccc(O)cc1 (stereo not given)	.	.	1	.	.	.	.
SMILES	Rpn11 block	PLCb3 inh	UCH37 DUB inh	PLCg1 inh	Rpn11 confirm	MMP-2 inh	Thrombin inh
Cc1cccc(N2C(=O)NC(=O)/C(=C\c3ccc(N4CCOCC4)cc3)C2=O)c1	-1	-13	4	-6	.	.	.
Cc1ccc(/C=C2\C(=O)NC(=S)N(c3ccc(F)cc3)C2=O)o1	41*	-18	2	-9	44*	55*	57*
NC(N)=NN=Cc1cn(-c2ccccc2)nc1-c1cccs1	.	.	-9	.	.	.	.
CC(C)OCCCNC(=O)c1c(N)n(CC2CCCO2)c2nc3ccccc3nc12 (stereo not given)	45*	i	i	i	7	-13	4
O=C(NN=C1CN2CCC1CC2)c1cccc(O)c1	.	.	2	.	.	.	.
O=C(CSC1c2ccccc2-c2ccccc21)NN=Cc1ccccc1C(=O)O	.	.	2	.	.	.	.
Cc1ccc(N2C(=O)/C(=C/N3CCN(C(=O)c4ccco4)CC3)C(=O)NC2=S)cc1C	88*	-5	-3	-7	10	7	-1
COc1ccc(Cn2c(N)c(C(=O)NCc3ccco3)c3nc4ccccc4nc32)cc1	67*	i	-48	-466	-2	-37	-4
CCCNC(=O)c1c(N)n(CC2CCCO2)c2nc3ccccc3nc12 (stereo not given)	9	i	i	i	.	.	.
CC1=CC2C=C(C)C(C)C3C(CC(C)C)NC(=O)C23C(=O)C=CC(O)C(O)CC1 (stereo not given)	.	.	4	.	.	.	.
Cc1ccc(Cn2cc(C=O)c(-c3ccc(C)cc3)n2)cc1	37*	-3	4	0	3	3	-16
COc1ccc(CN2C(=O)NC(=O)/C(=C\c3ccco3)C2=O)cc1	44*	-7	3	-10	122*	20	22
O=c1[nH]c(=O)n(Cc2ccccc2)c(O)c1/C=N/NCCO	47*	-12	0	-5	39	-33	25
Cc1ccc(/C=C2/C(=O)NC(=O)N(CCc3ccc(F)cc3)C2=O)o1	10	-16	2	-13	.	.	.
CN1CCN(c2ccc([N+](=O)[O-])c(NN=C3CN4CCC3CC4)c2)CC1	.	.	8	.	.	.	.
O=C(NN=Cc1ccc(N(CCCl)CCCl)cc1)C(=O)c1c[nH]c2ccccc12	52*	-191	-5	-150	57*	14	34
CCCOP(=O)(OCCC)C(NC(=O)c1cc(OC)c(OC)c(OC)c1)c1ccccc1 (stereo not given)	140*	-3	0	-1	2	-26	-2
CCCCCSc1cc(OC)c(CCNC)cc1OC	138*	2	3	5	13	-21	2
COc1ccc(CCn2c(O)c(C=Nc3ccccc3F)c(=O)[nH]c2=O)cc1OC	35*	-4	-14	1	-2	-31	1

Screening results as filed in PubChem BioAssay.
